Assay outcomes as filed in PubChem BioAssay.
A selection: hits, their analogues and other compounds. The true share with any hit is near 2.4%.
GSTO1 inh – GSTO1 inhibition, counter-screen for RBBP9 inhibitors | P78417 | actives 1.1% (n = 300,000) | inhibition, % at 5.96 µM | recombinant GSTO1, activity-based probe fluorescence polarization;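 active = inhibition above the campaign mean inhibition plus 3 SD, cut at about 35% in these data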
TCR-CD3 inh – human TCR-CD3 binding inhibition; TAMRA-labeled TCR probe fluorescence, biochemical; inhibition, % at 9.4 µM; actives 0.37% (n = 360,000); AID 651800;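 note: recombinant mutant TCR 2C K166C tagged with TAMRA read by polarization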
TDP2 absorb – TDP2 (human) inhibition, absorbance primary screen | O95551 | recombinant TDP2, T5PNP hydrolysis, p-nitrophenol absorbance 415 nm | inhibition, % at 12.8 µM | actives 0.34% (n = 370,000);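 active = inhibition above the mean of all tested compounds plus 3 SD, set per campaign, cut at about 25% in these data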
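Incubation: 2 h at 37 °C; Test system: recombinant human TDP2; Quantity: enzyme 120 nM; Read-out basis: percent inhibition; Medium: 50 mM Tris-HCl pH 7.5 with Mg2+, KCl, DTT, BSA; Repeats: single replicate; Compound: 12.8 µM single point, 1% DMSO; Signal: epi absorbance; Reagent: 5 mM T5PNP chromogenic substrate; Benchmarks: no-enzyme high, DMSO-plus-enzyme low.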
Apaf-1 inh – human Apaf-1 inhibition; reconstituted apoptosome caspase-3 activity, DEVD-Rh110 fluorescence; inhibition, % at 20 µM; actives 0.71% (n = 330,000); active = inhibition of at least 40% at 20 µM
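Material: biochemical Apaf-1 apoptosome reconstitution. Medium: Hepes buffer, pH 7.5. Also added: cytochrome c activation, bis-DEVD rhodamine 110 substrate. Timing: 30 min compound preincubation, 50 min activation, room temperature. Measured by: rhodamine 110 fluorescence at Ex 480/Em 540 nm.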
PAD4 FP inh – PAD4 (human) enzyme inhibition | Q9UM07 | recombinant PAD4, RCA probe fluorescence polarization | inhibition, % at 6.36 µM | actives 0.41% (n = 330,000) | AID 485272;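 active = percent inhibition above a cutoff equal to the mean of all tested compounds plus 3 SD, cut at about 15% in these data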
SIAE inh – human SIAE inhibition, primary screen. Q9HAT2. SIAE FP-Rh probe binding, fluorescence polarization. inhibition, % at 9.66 µM. AID 1053197. actives 0.69% (n = 370,000);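 active = inhibition above a cutoff: mean of compounds within the control limits plus 3 SD of those, cut at about 17% in these data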
GSTO1 inh conf – GSTO1 (human) inhibition, confirmation; actives 54% (n = 2,400); inhibition, % at 5.96 µM; shares compounds with GSTO1 inh; AID 2176; recombinant GSTO1, probe fluorescence polarization;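 active = inhibition above the primary screen's cutoff, its mean inhibition plus 3 SD, cut at about 35% in these data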;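 note: loss of polarization as inhibitors block binding of rhodamine sulfonate ester activity probe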
Apaf-1 inh conf2 – confirmation of Apaf-1 inhibitors. actives 25% (n = 1,800). shares compounds with Apaf-1 inh. inhibition, % at 20 µM. reconstituted apoptosome, caspase-3 DEVD-Rh110 fluorescence. AID 504614;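 active = mean inhibition of at least 40% at 20 µM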
Rh110 quench – interferes with Rh110 fluorescence, flagging false Apaf-1 inhibitors | shares compounds with Apaf-1 inh | Rh110 fluorescence interference, quenched caspase reaction | activation (fluorescence interference), % at 20 µM | 1,800 tested, under 10 active | AID 504615;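 active = signal rise of 40% or more at 20 µM, treated as a fluorescence artifact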
Fluor interf inh – shows fluorescence interference in the Apaf-1 inhibitor assay format; shares compounds with Apaf-1 inh; 460 tested, under 10 active; IC50, µM; fluorescence interference counterscreen, Apaf-1 assay format; AID 588538; call rule not given here
BSA TAMRA ctr – counter-screen for TCR-CD3 interaction inhibitors: BSA probe; AID 652035; inhibition, % at 9.4 µM; actives 10% (n = 1,200); TAMRA-labeled BSA probe fluorescence counterscreen; shares compounds with TCR-CD3 inh; in the data active = inhibition above about 23%
TCR-CD3 inh conf – confirmation of human TCR-CD3 interaction inhibitors | shares compounds with TCR-CD3 inh | TAMRA-labeled TCR probe fluorescence binding assay | inhibition, % at 9.4 µM | actives 48% (n = 1,200) | AID 652036
Hits are given with their value; . = inactive; / = no result given. Cut-off read from the data, not from the text of the source, unless noted: active = inhibition above about 19%; inactive = the rest.

SMILES	GSTO1 inh	TCR-CD3 inh	TDP2 absorb	Apaf-1 inh	PAD4 FP inh	SIAE inh	GSTO1 inh conf	BSA TAMRA ctr	TCR-CD3 inh conf	others
CCn1c(SCC(=O)OC)nnc1C1CCCCC1	.	.	.	.	.	.	/	/	/
C=CCN1C[C@H](COC(=O)c2ccc(C)c(C)c2)Oc2cccc(F)c2S1(=O)=O	/	.	.	/	/	.	/	/	/
NN1C(=O)/C(=C\c2ccco2)SC1=S	43	20	.	.	.	.	.	.	.
Oc1ccc(/C=N/N=C/c2ccc(O)c(O)c2)cc1O	39	51	.	.	.	.	.	.	67
CCSC1=N/C(=C\c2ccc(-c3ccccc3[N+](=O)[O-])o2)C(=O)S1	.	.	.	.	.	.	/	/	/
CCOC(=O)C1=C(C)N=c2sc(=Cc3cc(Cl)c(OCC(=O)O)c(Cl)c3)c(=O)n2C1c1cccc(OC)c1 (stereo not drawn)	/	.	.	/	/	.	/	/	/
CN(C)c1ccc(O)c2c1CC1CC3[C@@H](N(C)C)C(=O)C(C(N)=O)=C(O)[C@]3(O)C(=O)C1=C2O (stereo partly drawn)	40	46	.	.	.	25	.	.	27
CN(CCOc1ccccc1)C(=O)CCc1c[nH]c2ccccc12	.	.	.	.	.	.	/	/	/
Cc1nc2ccccc2c(=O)n1/N=C/c1ccc(O)c(O)c1O	71	41	.	.	.	.	.	.	25
CC(C)[C@@H](COc1ccccc1)N1CCN(Cc2ccccc2)CCC1=O	.	.	.	.	.	.	/	/	/
CCCCN(C(=O)c1cccc(N2C(=O)c3ccccc3C2=O)c1)c1c(N)n(CC(C)C)c(=O)[nH]c1=O	/	.	.	.	.	.	/	/	/
CC1=NN(c2cccc(C(=O)O)c2)C(=O)/C1=C\C=C\c1ccco1	55	19	.	.	.	.	.	.	.
COc1ccc2nc(NC(=O)c3ccc(F)cc3)sc2c1	.	.	.	.	.	.	/	/	/
Cc1ccc2nc(-c3ccc(O)c(O)c3)cn2c1	58	54	.	.	.	.	.	.	28
O=C(/C=C/c1ccc(O)c(O)c1)NC(=O)c1ccccc1O	55	24	.	.	.	.	.	.	21
COc1cc(/C=C2\CC/C(=C\c3cc(OC)c(O)c(OC)c3)C2=O)cc(OC)c1O	38	38	.	.	.	.	.	.	41
C=CCNC(=S)NNC(=O)c1cc(O)ccc1O	62	38	.	.	.	.	.	.	23
O=C(CCCn1c(SCC(=O)NC2CCCCC2)nc2ccccc2c1=O)NCC1CCCO1 (stereo not drawn)	.	.	.	.	.	.	/	/	/
O=S(=O)(c1cc(O)ccc1O)c1cccc2c(S(=O)(=O)c3cc(O)ccc3O)cccc12	64	25	.	.	.	.	.	.	.
O=C1CC(N(O)c2ccccc2)C(=O)N1c1ccc(Cl)c(Cl)c1 (stereo not drawn)	63	24	.	.	17	.	.	.	.
O=C(CCCn1c(SCC(=O)c2ccc(O)c(O)c2)nc2ccccc2c1=O)NCC1CCCO1 (stereo not drawn)	44	21	.	.	.	.	.	.	40
CC1(OC(=O)CCc2ccccc2)C(=O)C=C2C=C(c3ccc(C#N)cc3)N(CCN3CCOCC3)C=C2C1=O (stereo not drawn)	.	.	.	.	.	.	/	/	/
COc1ccc2[nH]c(C(=O)N/N=C/c3ccccc3OC)cc2c1	.	.	.	.	.	.	/	/	/
Oc1ccc(-c2csc(-c3cccnc3)n2)cc1O	59	22	.	.	.	.	.	.	.
C[C@]12C(=O)N(c3ccc(F)cc3)C(=O)N1[C@H]1c3ccccc3OC[C@@H]1[C@H]2c1ccccc1	/	.	.	.	.	.	/	/	/
SMILES	GSTO1 inh	TCR-CD3 inh	TDP2 absorb	Apaf-1 inh	PAD4 FP inh	SIAE inh	GSTO1 inh conf	BSA TAMRA ctr	TCR-CD3 inh conf	others
CN(C)c1ncc(C2=C(Cl)C(=O)C(N3CCCC3)=C(Cl)C2=O)s1	88	22	27	83	.	25	81	.	.	Apaf-1 inh conf2=42;Rh110 quench=.;Fluor interf inh=.
COc1cccc2c1C(=O)c1c(O)c3c(c(O)c1C2=O)C[C@](O)(C(C)=O)C[C@H]3O[C@@H]1C[C@@H](N)[C@@H](O)[C@@H](C)O1	48	163	.	.	73	57	40	179	148
Cn1nccc1C(=O)N/N=C/c1c(O)ccc2ccccc12	.	.	.	.	.	.	/	/	/
COc1cccc(C(=O)NNC(=O)c2ccc3ccccc3c2O)c1	45	40	.	.	.	.	.	.	36
COc1cccc(CN2CCNC(=O)C2CC(=O)NCc2cn3cccc(C)c3n2)c1OC (stereo not drawn)	.	.	.	.	.	.	/	/	/
c1coc(-c2nnc(-c3ccco3)nn2)c1	68	28	.	84	.	.	38	.	.	Apaf-1 inh conf2=58;Rh110 quench=.;Fluor interf inh=.
CCN(CC(=O)Nc1c(F)cccc1F)C(=O)/C=C/c1ccc2ccccc2n1	62	30	.	.	.	.	.	.	34
O=c1oc2ccccc2c2oc3cc(O)c(O)cc3c12	49	21	.	.	.	.	.	.	31
COc1cccc(NC(=O)CN(C)C(=O)c2cccc(S(=O)(=O)N3CC4(C)CC3CC(C)(C)C4)c2)c1 (stereo not drawn)	/	.	.	.	.	.	/	/	/
C#CCOCCOCCOCCNc1nc(N2CCN(C(=O)[C@H](CCCCN)n3cc([C@@H](N)CC(C)C)nn3)CC2)nc(N2CCN(C(=O)[C@H](Cc3cc4ccccc4[nH]3)n3cc([C@@H](N)Cc4ccc(O)cc4)nn3)CC2)n1	.	/	/	.	.	/	/	/	/
CC1=NN(c2ccccc2)C(=O)/C1=C\c1sccc1C	.	.	.	.	.	.	/	/	/
Cc1ccc(N(CC(=O)NCc2ccc3c(c2)OCO3)S(C)(=O)=O)cc1	.	.	.	.	.	.	/	/	/
CCCCC(=O)NNC(=S)NC(=O)c1ccc(C)cc1	.	.	.	.	.	.	/	/	/
COc1cc(CC(NC(C)=O)C(=O)NC2CCN(c3c4c(nc5ncnn35)CCC4)CC2)cc(OC)c1 (stereo not drawn)	.	/	/	.	.	/	/	/	/
Cc1[nH]n(-c2ccccc2)c(=O)c1C(C[N+](=O)[O-])c1ccc(Br)cc1 (stereo not drawn)	44.6	.	.	87.3	.	.	.	/	/	Apaf-1 inh conf2=96.4;Rh110 quench=.;Fluor interf inh=.
O=C1Nc2ccccc2/C1=N\N=C\c1ccc(O)c(O)c1	69	32	.	.	.	.	.	.	41
O=C(N/N=C/c1cccnc1)c1cc(O)c(O)c(O)c1	50	32	.	.	.	.	.	.	20
c1ccc2c(c1)ccc1ccccc12	/	.	.	.	.	.	/	/	/
CN(C)C(=O)N1CCN(S(=O)(=O)c2ccc3ccccc3c2)CC1	.	.	.	.	.	.	/	/	/
